The source made the active and inactive calls. The rule behind the calls is not given here.
Key:
Calvarial osteoblast [1] = test: Anabolic activity in rat calvarial osteoblasts assessed as induction of alkaline phosphatase activity at 1 pM after 48 hrs in presence of beta-glycerophosphate and ascorbic acid by p-nitrophenyl phosphate substrate based assay (reference value: 1 to 1.21); assay type: functional
Calvarial osteoblast [2] = test: Anabolic activity in rat calvarial osteoblasts assessed as induction of alkaline phosphatase activity at 100 pM after 48 hrs in presence of beta-glycerophosphate and ascorbic acid by p-nitrophenyl phosphate substrate based assay (reference value: 1 to 1.21); assay type: functional
Calvarial osteoblast [3] = test: Anabolic activity in rat calvarial osteoblasts assessed as induction of alkaline phosphatase activity at 10 nM after 48 hrs in presence of beta-glycerophosphate and ascorbic acid by p-nitrophenyl phosphate substrate based assay (reference value: 1 to 1.21); assay type: functional
Calvarial osteoblast [4] = test: Anabolic activity in rat calvarial osteoblasts assessed as induction of alkaline phosphatase activity at 1 uM after 48 hrs in presence of beta-glycerophosphate and ascorbic acid by p-nitrophenyl phosphate substrate based assay (reference value: 1 to 1.21); assay type: functional
Calvarial osteoblast [5] = test: Anabolic activity in rat calvarial osteoblasts assessed as induction of alkaline phosphatase activity at 100 uM after 48 hrs in presence of beta-glycerophosphate and ascorbic acid by p-nitrophenyl phosphate substrate based assay (reference value: 1 to 1.21); assay type: functional
Calvarial osteoblast [6] = test: Induction of mineralization in rat calvarial osteoblasts at 0.1 nM to 10 nM after 21 days by Alizarin-red dye based assay; assay type: functional, cell-based
Method in brief: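 Rat pup calvarial osteoblasts were seeded at 1×10^4 cells/well in differentiation medium with compound. Medium was changed every other day for 21 days. Cells were fixed in 4% paraformaldehyde and stained with 40 mM Alizarin red (pH 4.5). Stain was extracted with 10% acetic acid, heated to 85 °C, and neutralised with NH4OH. Absorbance was read at 405 nm.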

Calvarial osteoblast [7] = test: Upregulation of Col1 mRNA levels in rat calvarial osteoblasts at 10 nM after 48 hrs by qRT-PCR analysis relative to control; assay type: functional
Method in brief: (§1)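 Rat pup calvarial osteoblasts were treated for 48 h with compound. Total RNA was extracted with TRIzol and checked by A260 and A260/A280. qRT-PCR used 45 cycles (94 °C, 62 °C, 72 °C steps) and was normalised to GAPDH. Fold change is over untreated cells; n=5, mean ± SEM.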

Calvarial osteoblast [8] = test: Upregulation of Runx2 mRNA levels in rat calvarial osteoblasts at 10 nM after 48 hrs by qRT-PCR analysis relative to control; assay type: functional; method in brief: as §1
Calvarial osteoblast [9] = test: Upregulation of Bmp2 mRNA levels in rat calvarial osteoblasts at 10 nM after 48 hrs by qRT-PCR analysis relative to control; assay type: functional; method in brief: as §1
Calvarial osteoblast [10] = test: Upregulation of ALP mRNA levels in rat calvarial osteoblasts at 100 pM after 48 hrs by qRT-PCR analysis relative to control; assay type: functional; method in brief: as §1
Calvarial osteoblast [11] = test: Upregulation of Osx mRNA levels in rat calvarial osteoblasts at 100 pM after 48 hrs by qRT-PCR analysis relative to control; assay type: functional; method in brief: as §1
Calvarial osteoblast [12] = test: Upregulation of Col1 mRNA levels in rat calvarial osteoblasts at 100 pM after 48 hrs by qRT-PCR analysis relative to control; assay type: functional; method in brief: as §1
Calvarial osteoblast [13] = test: Upregulation of Runx2 mRNA levels in rat calvarial osteoblasts at 100 pM after 48 hrs by qRT-PCR analysis relative to control; assay type: functional; method in brief: as §1
Calvarial osteoblast [14] = test: Upregulation of Bmp2 mRNA levels in rat calvarial osteoblasts at 100 pM after 48 hrs by qRT-PCR analysis relative to control; assay type: functional; method in brief: as §1
Calvarial osteoblast [15] = test: Upregulation of Bmp2 expression levels in rat calvarial osteoblasts at 100 pM after 48 hrs by ELISA; assay type: functional, cell-based
Method in brief: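 Calvarial osteoblasts were seeded at 5×10^3 cells/well and treated 48 h at 100 pM in α-MEM with 1% charcoal-stripped FCS. BMP2 in the culture supernatant was measured by sandwich ELISA, with OD read at 450 nm.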

Calvarial osteoblast [16] = test: Cytotoxicity against rat calvarial osteoblasts at 0.000001 uM to 1 uM after 48 hrs by MTT assay; assay type: cell-based; conditions: 1 pM
Method in brief: (§2)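 Primary osteoblasts from calvaria of 1–2-day-old rat pups, released by sequential dispase/collagenase P digestion and grown in α-MEM with 10% FCS to 70–80% confluence. Seeded at 2000 cells/well and treated with 1 pM to 100 µM for 48 h in differentiation medium (10 mM β-glycerophosphate, 50 µg/mL ascorbic acid). Viability read by MTT against untreated control; n=8, mean ± SEM.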

Calvarial osteoblast [17] = test: Cytotoxicity against rat calvarial osteoblasts at 100 uM after 48 hrs by MTT assay; assay type: cell-based; method in brief: as §2
Calvarial osteoblast [18] = test: Anabolic activity in rat calvarial osteoblasts assessed as induction of alkaline phosphatase activity after 48 hrs in presence of beta-glycerophosphate and ascorbic acid by p-nitrophenyl phosphate substrate based assay; assay type: functional, cell-based
Calvarial osteoblast [19] = test: Upregulation of RUNX2 expression levels in rat calvarial osteoblasts at 100 pM after 48 hrs by Western blot analysis; assay type: functional, cell-based
Calvarial osteoblast [20] = test: Upregulation of BMP2 expression levels in rat calvarial osteoblasts at 100 pM after 48 hrs by Western blot analysis; assay type: functional, cell-based
Calvarial osteoblast [21] = test: Upregulation of COL1 expression levels in rat calvarial osteoblasts at 100 pM after 48 hrs by Western blot analysis; assay type: functional, cell-based
Rattus norvegicus [22] = test: Hepatotoxicity in Sprague-Dawley rat drill-hole fracture model assessed as morphological alterations at 10 mg/kg, po qd for 14 days by haematoxylin and eosin staining-based microscopic analysis; assay type: toxicity, organism-based; conditions: in vivo, 336 h
Method in brief: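 From the next day they were dosed orally for 14 days, 6 per group, with vehicle gum acacia in water. Livers were collected at the end, cut into 5 µm paraffin sections, dewaxed, stained with H&E and examined by light microscopy.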

Rattus norvegicus [23] = test: Osteogenic activity in Sprague-Dawley rat drill-hole fracture model assessed as increase in Bmp2 expression levels at 10 mg/kg/day by qRT-PCR analysis; assay type: functional, organism-based
Rattus norvegicus [24] = test: Osteogenic activity in Sprague-Dawley rat drill-hole fracture model assessed as bone formation at 10 mg/kg/day by H and E staining-based analysis relative to control; assay type: functional, organism-based
Method in brief: (§3)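 Drill-hole femur defect in female Sprague-Dawley rats with oral dosing at 10 mg·kg⁻¹·day⁻¹ or gum acacia vehicle for 14 days. Bones were decalcified in EDTA and the callus at the defect site was stained with H&E; n=6/group.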

Rattus norvegicus [25] = test: Osteogenic activity in Sprague-Dawley rat drill-hole fracture model assessed as increase in trabecular number at 10 mg/kg/day for 14 consecutive days by micro CT-scan analysis; assay type: functional, organism-based
Method in brief: (§4)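 Adult female Sprague-Dawley rats (200 ± 20 g, 12 weeks) under ketamine/xylazine anaesthesia received a 0.8 mm drill-hole defect in the femoral diaphysis, 2 cm above the knee. Dosing was oral at 10 mg·kg⁻¹·day⁻¹, or gum acacia vehicle, for 14 days starting the next day. The defect was scanned by micro-CT at 18 µm voxel and 70 kV; n=6/group.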

Rattus norvegicus [26] = test: Osteogenic activity in Sprague-Dawley rat drill-hole fracture model assessed as increase in connection density at 10 mg/kg/day for 14 consecutive days by micro CT-scan analysis; assay type: functional, organism-based; method in brief: as §4
Rattus norvegicus [27] = test: Osteogenic activity in Sprague-Dawley rat drill-hole fracture model assessed as increase in trabecular thickness at 10 mg/kg/day for 14 consecutive days by micro CT-scan analysis; assay type: functional, organism-based; method in brief: as §4
Rattus norvegicus [28] = test: Osteogenic activity in Sprague-Dawley rat drill-hole fracture model assessed as increase in bone volume/trabecular volume at 10 mg/kg/day for 14 consecutive days by micro CT-scan analysis; assay type: functional, organism-based; method in brief: as §4
Rattus norvegicus [29] = test: Upregulation of Runx2 mRNA in rat pup calvarial tissue at 1 to 10 mg/kg/day administered subcutaneously for 3 consecutive days by qRT-PCR analysis; assay type: functional, organism-based
Method in brief: (§5)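 Rat pups received subcutaneous injections at the calvarial skull site of 0.1, 0.5, 1.0, 5.0, 10 or 20 mg·kg⁻¹·day⁻¹, or normal-saline vehicle, for 3 consecutive days. Calvaria were then collected, RNA was isolated with TRIzol, and Runx2 and Bmp2 were measured by qRT-PCR; n=5, mean ± SEM.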

Rattus norvegicus [30] = test: Upregulation of Bmp2 mRNA in rat pup calvarial tissue at 1 to 10 mg/kg/day administered subcutaneously for 3 consecutive days by qRT-PCR analysis; assay type: functional, organism-based; method in brief: as §5
Rattus norvegicus [31] = test: Upregulation of Bmp2 mRNA in rat pup calvarial tissue at >10 mg/kg/day administered subcutaneously for 3 consecutive days by qRT-PCR analysis; assay type: functional, organism-based; method in brief: as §5
Rattus norvegicus [32] = test: Upregulation of Runx2 mRNA in rat pup calvarial tissue at >10 mg/kg/day administered subcutaneously for 3 consecutive days by qRT-PCR analysis; assay type: functional, organism-based; method in brief: as §5
Rattus norvegicus [33] = test: Osteogenic activity in Sprague-Dawley rat drill-hole fracture model assessed as enhanced callus regeneration of femur bone at 10 mg/kg/day by H and E staining-based analysis; assay type: functional, organism-based; method in brief: as §3
Rattus norvegicus [34] = test: Osteogenic activity in Sprague-Dawley rat drill-hole fracture model assessed as enhanced callus regeneration of femur bone at 10 mg/kg/day by calcein labeling based confocal microscopic method; assay type: functional
Method in brief: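 Drill-hole femur defect in female Sprague-Dawley rats with oral dosing at 10 mg·kg⁻¹·day⁻¹ for 14 days. Calcein (20 mg/kg i.p.) was given 2 days before autopsy. Acrylic-embedded 50 µm bone sections were imaged by confocal microscopy, and mean calcein intensity per pixel was quantified at the defect; n=6/group.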

Rattus norvegicus [35] = test: Osteogenic activity in Sprague-Dawley rat drill-hole fracture model assessed as increase in mineral deposition at 10 mg/kg/day by calcein labeling-based confocal microscopy analysis

SMILES: CCOC(=O)C1=C(C)NC2=C(C(=O)CCC2)C1c1cc(C(C)CC)c2oc(C(=O)c3ccc(C)cc3)cc2c1 (stereo not given)
- OD (Calvarial osteoblast [1]): 1.14
- OD (Calvarial osteoblast [2]): 1.32
- OD (Calvarial osteoblast [3]): 1.19
- OD (Calvarial osteoblast [4]): 1.16
- OD (Calvarial osteoblast [5]): 0.36
- Activity (Calvarial osteoblast [6]): Active
- fold change (FC) (Calvarial osteoblast [7]): 3.7
- fold change (FC) (Calvarial osteoblast [8]): 3.4
- fold change (FC) (Calvarial osteoblast [9]): 3.1
- fold change (FC) (Calvarial osteoblast [10]): 4.5
- fold change (FC) (Calvarial osteoblast [11]): 3.7
- fold change (FC) (Calvarial osteoblast [12]): 5
- fold change (FC) (Calvarial osteoblast [13]): 3.9
- fold change (FC) (Calvarial osteoblast [14]): 4.5
- Activity (Calvarial osteoblast [15]): Active
- Activity (Calvarial osteoblast [16]): Non-Toxic
- Activity (Calvarial osteoblast [17]): Toxic
- EC50 (Calvarial osteoblast [18]): 0.1 nM
- Activity (Calvarial osteoblast [19]): Active
- Activity (Calvarial osteoblast [20]): Active
- Activity (Calvarial osteoblast [21]): Active
- Activity (Rattus norvegicus [22]): Non-Toxic
- Activity (Rattus norvegicus [23]): Active
- Activity (Rattus norvegicus [24]): Active
- Activity (Rattus norvegicus [25]): Active
- Activity (Rattus norvegicus [26]): Active
- Activity (Rattus norvegicus [27]): Active
- Activity (Rattus norvegicus [28]): Active
- Activity (Rattus norvegicus [29]): Active
- Activity (Rattus norvegicus [30]): Active
- Activity (Rattus norvegicus [31]): inactive
- Activity (Rattus norvegicus [32]): inactive
- Activity (Rattus norvegicus [33]): Active
- Activity (Rattus norvegicus [34]): 40%
- Activity (Rattus norvegicus [35]): Active
